The subject of experiment [1] is Leishmania donovani. Nature of the experiment: Reversal of growth inhibition of Leishmania donovani promastigotes at 50uM after 48 hrs of 1 mM putrescine treatment. In kind it is functional, organism-based. The gist of the method: (§1)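 Promastigotes grown at 22°C in M-199 (Hanks' salts, 25 mM HEPES, 10% FBS, 100 µg/ml gentamicin) with 50 µM drug. 1 mM putrescine or spermidine was added after 24 h or 48 h of treatment. Growth was followed over 120 h by hemocytometer counts every 24 h. Mean ± SD of three determinations.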

In experiment [2] the test system is Leishmania donovani. The experiment is described as follows: Reduction of putrescine level in Leishmania donovani promastigotes at 50 uM for after 48 hrs relative to control. In kind it is functional. Also noted: scale not given: the % may be the effect or the level left. The essentials:
(§2)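 Log-phase promastigotes (1 x 10^7) were exposed 48 h and pelleted at 2,000 x g, 4°C. Acid extracts were dansyl-chloride derivatized before column and analysed by C18 reversed-phase HPLC. Values are vs untreated controls, mean ± SD (n = 3), Student's t test, P < 0.05.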

Experiment [3] relates to Leishmania donovani. Nature of the experiment: Growth inhibition of Leishmania donovani promastigotes S1 LV patient isolate in J774A.1 cells after 5 days. In kind it is functional, organism-based.
For experiment [4], the system named is Leishmania donovani. The experiment is described as follows: Growth inhibition of Leishmania donovani amastigotes S1 LV patient isolate in J774A.1 cells after 5 days. In kind it is functional, organism-based. The note with it: J774.A1, 120 h. The gist of the method: (§3)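 J774A.1 murine macrophages kept at 37°C in RPMI 1640 with 10% FBS. 1 x 10^5 cells per well were infected with 1 x 10^6 stationary-phase luciferase-expressing (pGL-NEO LUC) promastigotes in M-199 with 10% FBS. Free parasites were washed off after 3 h, then drug was added at a range of concentrations for 5 days. Luciferase was read from washed adherent macrophages, and IC50 was taken from a concentration vs RLU plot.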

Experiment [5] relates to Leishmania donovani. Nature of the experiment: Growth inhibition of Leishmania donovani SAG-resistant R2 LV patient isolate amastigotes in J774A.1 cells after 5 days. In kind it is functional, organism-based. The note with it: J774.A1, 120 h. The essentials: as §3
Experiment [6] deals with Leishmania donovani. The experiment is described as follows: Growth inhibition of Leishmania donovani AG83 amastigotes transfected with episomal ODC gene construct overproducing ODC. It is filed as functional, organism-based.
For experiment [7], the system named is Leishmania donovani. Nature of the experiment: Growth inhibition of Leishmania donovani SAG-resistant R1 LV patient isolate amastigotes in J774A.1 cells after 5 days. The note with it: J774.A1, 120 h. It is filed as functional, organism-based. The essentials: as §3
Experiment [8] has as its system Leishmania donovani. Nature of the experiment: Growth inhibition of wild type Leishmania donovani AG83 amastigotes in J774A.1 after 5 days by luciferase reporter assay. Particulars: AG83, J774.A1, 120 h. Background: In a reporter assay the amount or activity of a reporter protein is the signal.
Experiment [9] has as its system Leishmania donovani. The experiment is described as follows: Growth inhibition of Leishmania donovani SAG-resistant GE1 LV patient isolate amastigotes in J774A.1 cells after 5 days. In kind it is functional, organism-based. The note with it: J774.A1, 120 h. The essentials:
as §3

The subject of experiment [10] is Leishmania donovani. The experiment is described as follows: Reduction of trypanothione level in Leishmania donovani promastigotes at 50 uM after 48 hrs relative to control. It is filed as functional. Also noted: scale not given: the % may be the effect or the level left. The gist of the method: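 Log-phase promastigotes were treated 48 h before harvest, compared with untreated controls. Mean ± SD, n = 3, Student's t test.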

For experiment [11], the system named is Leishmania donovani. Nature of the experiment: Growth inhibition of Leishmania donovani SAG-resistant R2 LV patient isolate promastigotes in J774A.1 cells after 5 days. It is filed as functional, organism-based.
The subject of experiment [12] is Leishmania donovani. The experiment is described as follows: Reduction of spermidine level in Leishmania donovani promastigotes at 50 uM after 48 hrs relative to control. In kind it is functional. Also noted: scale not given: the % may be the effect or the level left. The essentials:
as §2

In experiment [13] the target is T1, Ornithine decarboxylase (Leishmania donovani) (UniProt P27116).
T1 sequence (whole entry): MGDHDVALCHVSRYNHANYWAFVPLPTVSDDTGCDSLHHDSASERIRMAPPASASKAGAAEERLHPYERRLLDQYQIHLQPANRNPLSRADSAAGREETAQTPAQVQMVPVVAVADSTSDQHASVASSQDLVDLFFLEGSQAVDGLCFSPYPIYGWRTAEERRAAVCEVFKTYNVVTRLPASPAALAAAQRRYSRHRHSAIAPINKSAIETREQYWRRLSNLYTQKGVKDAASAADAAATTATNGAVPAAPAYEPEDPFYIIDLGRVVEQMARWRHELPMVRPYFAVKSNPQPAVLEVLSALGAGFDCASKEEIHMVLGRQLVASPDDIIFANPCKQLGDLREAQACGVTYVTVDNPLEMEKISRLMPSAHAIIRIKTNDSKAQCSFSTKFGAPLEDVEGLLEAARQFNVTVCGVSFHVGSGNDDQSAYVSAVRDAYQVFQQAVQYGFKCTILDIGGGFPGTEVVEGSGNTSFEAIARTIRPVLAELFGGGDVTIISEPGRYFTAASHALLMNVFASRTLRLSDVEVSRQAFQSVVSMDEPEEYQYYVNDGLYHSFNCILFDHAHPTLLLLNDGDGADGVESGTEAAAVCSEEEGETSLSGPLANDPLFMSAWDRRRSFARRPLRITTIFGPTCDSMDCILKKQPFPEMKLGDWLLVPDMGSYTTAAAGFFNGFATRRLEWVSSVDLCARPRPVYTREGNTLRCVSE
Nature of the experiment: Inhibition of ODC in Leishmania donovani promastigotes at 50 uM after 48 hrs. The essentials: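 Late-log promastigotes (1 x 10^7) were treated 48 h, then washed in PBS and freeze-thaw lysed in 50 mM Tris-HCl pH 7.5, 10 µM EDTA, 2.5 mM DTT. Released 14CO2 is expressed as nmol CO2/mg protein/h (Bradford). Mean ± SD, n = 3.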

The subject of experiment [14] is Leishmania donovani. The experiment is described as follows: Growth inhibition of Leishmania donovani AG83 promastigotes transfected with episomal ODC gene construct overproducing ODC. In kind it is functional, organism-based. The essentials:
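Late-log-phase promastigotes, cultured at 22°C in M-199 (Hanks' salts, 25 mM HEPES, 10% FBS, gentamicin), were exposed to drug for 72 h. MTT was then added for 4 h, the reaction was stopped with acidic isopropanol, and absorbance was read at 570 nm to give IC50. Two or more independent experiments were run in triplicate.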

The subject of experiment [15] is Leishmania donovani. The experiment is described as follows: Growth inhibition of Leishmania donovani SAG-resistant R1 LV patient isolate promastigotes in J774A.1 cells after 5 days. It is filed as functional, organism-based.
Experiment [16] concerns Leishmania donovani. The experiment is described as follows: Reversal of growth inhibition of Leishmania donovani promastigotes at 50 uM after 48 hrs of 1 mM spermidine treatment. It is filed as functional, organism-based. The essentials: as §1
The subject of experiment [17] is Leishmania donovani. Nature of the experiment: Growth inhibition of wild type Leishmania donovani AG83 promastigotes after 72 hrs by MTT method. Particulars: AG83, 72 h.
For experiment [18], the system named is Leishmania donovani. Nature of the experiment: Reversal of growth inhibition of Leishmania donovani promastigotes at 50 uM after 24 hrs of 1 mM spermidine treatment. It is filed as functional, organism-based. The essentials: as §1
In a further experiment the test system is J774.A1. The experiment is described as follows: Growth inhibition of J774A.1 macrophage cells after 24 hrs by MTT method. It is filed as functional, cell-based. The note with it: Mus musculus, J774.A1, 24 h. The gist of the method: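 J774A.1 murine macrophages kept at 37°C in RPMI 1640 with 10% FBS. Viability was read 24 h after drug addition.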
The test system of experiment [19] is Leishmania donovani. The experiment is described as follows: Growth inhibition of Leishmania donovani SAG-resistant GE1 LV patient isolate promastigotes in J774A.1 cells after 5 days. It is filed as functional, organism-based.
Experiment [20] concerns Leishmania donovani. The experiment is described as follows: Reversal of growth inhibition of Leishmania donovani promastigotes at 50uM after 24 hrs of 1 mM putrescine treatment. It is filed as functional, organism-based. The essentials:
as §1

These results are taken from ChEMBL document CHEMBL1142176, “Antileishmanial effect of 3-aminooxy-1-aminopropane is due to polyamine depletion” (Antimicrob Agents Chemother, 2007).

Activity calls are given as the source filed them. The rule behind the calls is not given here.

As usually defined, the IC50 is the concentration at which inhibition is half-maximal. A word on the inhibition: it is the percentage by which the read-out fell short of the control.

Regarding `NCCCON`, the result in the experiment on Leishmania donovani [1], with Leishmania donovani [16], with Leishmania donovani [18] and with Leishmania donovani [20] was Active. In addition, the Activity turned out to be 70% in the experiment with Leishmania donovani [2], 79% with Leishmania donovani [10] and 44% with Leishmania donovani [12]. The IC50 was 19 µM in the experiment with Leishmania donovani [3]; 10 µM in the experiment on Leishmania donovani [4]; above 200 µM in the experiment on Leishmania donovani [5]; above 100 µM in the experiment with Leishmania donovani [6]; above 200 µM with Leishmania donovani [7]; 5 µM in the experiment with Leishmania donovani [8]. Further, the IC50 in the experiment on Leishmania donovani [9] was above 200 µM; with Leishmania donovani [11] it was 46 µM; in the experiment on Leishmania donovani [14], 155 µM; in the experiment on Leishmania donovani [15] it was above 400 µM; in the experiment with Leishmania donovani [17] it was 42 µM; in the experiment with J774.A1, above 200 µM. Also, in the experiment with Leishmania donovani [19], the IC50 was above 400 µM. This compound displayed an inhibition in experiment [13] of 76%.

Turning to `NCCCC(N)(C(=O)O)C(F)F` (stereo not drawn) [EFLORNITHINE], the IC50 in the experiment with Leishmania donovani [8] is 50 µM; in the experiment with Leishmania donovani [17] it was above 10000 µM.
